Data published in ChEMBL document CHEMBL3045292, “Synthesis and herbicidal activity of 2-(7-fluoro-3-oxo- 3,4-dihydro-2H-benzo[b][1,4]oxazin-6-yl)isoindoline-1,3-diones” (J Agric Food Chem, 2005).

Experiments:
[1] = Phytotoxicity against Oryza sativa (rice) assessed as growth inhibition at 30 g/ha post-emergence treatment measured after 15 days by crop-selectivity assay; type: organism-based; details: in vivo, read-out: GI
Triticum aestivum [2] = assay: (§1) Phytotoxicity against Triticum aestivum (wheat) assessed as growth inhibition at 30 g/ha post-emergence treatment measured after 15 days by crop-selectivity assay; type: organism-based; details: in vivo, other, 360 h
[3] = Phytotoxicity against Brassica rapa subsp. oleifera assessed as growth inhibition at 7.5 g/ha post-emergence treatment measured after 15 days by crop-selectivity assay; type: organism-based; details: in vivo, read-out: GI
[4] = Phytotoxicity against Glycine max (soybean) assessed as growth inhibition at 7.5 g/ha post-emergence treatment measured after 15 days by crop-selectivity assay; type: organism-based; details: in vivo, read-out: GI
Zea mays [5] = assay: (§2) Phytotoxicity against Zea mays (maize) assessed as growth inhibition at 150 g/ha pre-emergence treatment measured after 15 days by crop-selectivity assay; type: organism-based; details: in vivo, other, 360 h
Summary of the method: (§3)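 Compounds were formulated as 100 g/L emulsifiable concentrates, with DMF as solvent and Tween-80 as emulsifier, then diluted in water to the required rate. They were sprayed on pot-grown plants in a greenhouse, in clay soil (pH 6.5, 1.6% organic matter, 37.3% clay, CEC 12.1 cmol/kg). Untreated and DMF-treated plants served as controls. Percent growth inhibition was scored visually 15 days after treatment.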

Zea mays [6] = assay: (§4) Phytotoxicity against Zea mays (maize) assessed as growth inhibition at 75 g/ha pre-emergence treatment measured after 15 days by crop-selectivity assay; type: organism-based; details: in vivo, other, 360 h; summary of the method: as §3
[7] = Phytotoxicity against Brassica rapa subsp. oleifera assessed as growth inhibition at 75 g/ha pre-emergence treatment measured after 15 days by crop-selectivity assay; type: organism-based; details: in vivo, read-out: GI
Glycine max = assay: (§5) Phytotoxicity against Glycine max (soybean) assessed as growth inhibition at 75 g/ha pre-emergence treatment measured after 15 days by crop-selectivity assay; type: organism-based; details: in vivo, other, 360 h
Triticum aestivum [8] = assay: (§6) Phytotoxicity against Triticum aestivum (wheat) assessed as growth inhibition at 30 g/ha pre-emergence treatment measured after 15 days by crop-selectivity assay; type: organism-based; details: in vivo, other, 360 h; summary of the method: as §3
Triticum aestivum [9] = assay: (§7) Phytotoxicity against Triticum aestivum (wheat) assessed as growth inhibition at 15 g/ha pre-emergence treatment measured after 15 days by crop-selectivity assay; type: organism-based; details: in vivo, other, 360 h
[10] = test system: Brassica rapa subsp. oleifera; assay: Phytotoxicity against Brassica rapa subsp. oleifera assessed as growth inhibition at 15 g/ha pre-emergence treatment measured after 15 days by crop-selectivity assay; type: organism-based; details: in vivo, other, 360 h
Zea mays [11] = assay: Phytotoxicity against Zea mays (maize) assessed as growth inhibition at 7.5 g/ha pre-emergence treatment measured after 15 days by crop-selectivity assay; type: organism-based; details: in vivo, other, 360 h; summary of the method: as §3
Triticum aestivum [12] = assay: (§8) Phytotoxicity against Triticum aestivum (wheat) assessed as growth inhibition at 15 g/ha post-emergence treatment measured after 15 days by crop-selectivity assay; type: organism-based; details: in vivo, other, 360 h
[13] = Phytotoxicity against Brassica rapa subsp. oleifera assessed as growth inhibition at 15 g/ha post-emergence treatment measured after 15 days by crop-selectivity assay; type: organism-based; details: in vivo, read-out: GI
[14] = Phytotoxicity against Gossypium (cotton) assessed as growth inhibition at 15 g/ha post-emergence treatment measured after 15 days by crop-selectivity assay; type: organism-based; details: in vivo, read-out: GI
Oryza sativa [15] = assay: (§9) Phytotoxicity against Oryza sativa (rice) assessed as growth inhibition at 7.5 g/ha pre-emergence treatment measured after 15 days by crop-selectivity assay; type: organism-based; details: in vivo, other, 360 h
Digitaria sanguinalis [16] = assay: Herbicidal activity against crabgrass Digitaria sanguinalis(hairy crabgrass) assessed as weed growth inhibition at post-emergence treatment […]; type: functional, organism-based
Summary of the method: (§10)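 Pot-grown plants in the greenhouse, in clay soil (pH 6.5, 1.6% organic matter, 37.3% clay, CEC 12.1 cmol/kg). Compound was made up as a 100 g/L emulsified concentrate (DMF, Tween-80), diluted in water and sprayed at 75 g ai/ha. Pre-emergence spraying was 24 h after sowing; post-emergence at two-leaf (dicots) or one-leaf (monocots) stage. Untreated and DMF controls. Percent growth inhibition scored visually 15 days post-treatment.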

[17] = Phytotoxicity against Zea mays (maize) assessed as growth inhibition at 7.5 g/ha post-emergence treatment measured after 15 days by crop-selectivity assay; type: organism-based; details: in vivo, read-out: GI; summary of the method: as §3
Triticum aestivum [18] = assay: (§11) Phytotoxicity against Triticum aestivum (wheat) assessed as growth inhibition at 7.5 g/ha post-emergence treatment measured after 15 days by crop-selectivity assay; type: organism-based; details: in vivo, other, 360 h; summary of the method: as §3
Oryza sativa [19] = assay: (§12) Phytotoxicity against Oryza sativa (rice) assessed as growth inhibition at 7.5 g/ha post-emergence treatment measured after 15 days by crop-selectivity assay; type: organism-based; details: in vivo, other, 360 h
Digitaria sanguinalis [20] = assay: Herbicidal activity against crabgrass Digitaria sanguinalis(hairy crabgrass) assessed as weed growth inhibition at 75 g/ha pre-emergence treatment […]; type: functional; details: read-out: GI; summary of the method: as §10
Chenopodium album = assay: Herbicidal activity against fat hen Chenopodium album assessed as weed growth inhibition at 75 g/ha pre-emergence treatment […]; type: functional; details: read-out: GI; summary of the method: as §10
Abutilon theophrasti = assay: Herbicidal activity against Abutilon theophrasti (velvetleaf) assessed as weed growth inhibition at 75 g/ha pre-emergence treatment […]; type: functional; details: read-out: GI; summary of the method: as §10
[21] = as §1; type: organism-based; details: in vivo, 30 g/ha, read-out: GI
[22] = as §2; type: organism-based; details: in vivo, 150 g/ha, read-out: GI; summary of the method: as §3
[23] = as §4; type: organism-based; details: in vivo, 75 g/ha, read-out: GI; summary of the method: as §3
[24] = as §5; type: organism-based; details: in vivo, 75 g/ha, read-out: GI
[25] = as §6; type: organism-based; details: in vivo, 30 g/ha, read-out: GI; summary of the method: as §3
[26] = as §7; type: organism-based; details: in vivo, 15 g/ha, read-out: GI
[27] = as §8; type: organism-based; details: in vivo, 15 g/ha, read-out: GI
[28] = as §9; type: organism-based; details: in vivo, 7.5 g/ha, read-out: GI
[29] = as §11; type: organism-based; details: in vivo, 7.5 g/ha, read-out: GI; summary of the method: as §3
[30] = as §12; type: organism-based; details: in vivo, 7.5 g/ha, read-out: GI

Question: For C#CCN1C(=O)COc2cc(F)c(N3C(=O)c4ccc(F)cc4C3=O)cc21, which inhibition at 360 h [1] is on record?
Answer: Its inhibition at 360 h is greater than 10%.

Question: And the “growth inhibition (GI)” value (Triticum aestivum [2])?
Answer: Its value is “Non-toxic”.

Question: And the inhibition at 360 h [3]?
Answer: The inhibition at 360 h was greater than 10%.

Question: What about the inhibition at 360 h [4] of the same compound?
Answer: The inhibition at 360 h was greater than 10%.

Question: And the “growth inhibition (GI)” value (Zea mays [5])?
Answer: Its value is “Non-toxic”.

Question: What about the “growth inhibition (GI)” value (Zea mays [6]) of the same compound?
Answer: Its value is “Non-toxic”.

Question: What about the inhibition at 360 h [7] of the same compound?
Answer: The inhibition at 360 h was greater than 10%.

Question: What about the “growth inhibition (GI)” value (Glycine max) of the same compound?
Answer: The value was “Non-toxic”.

Question: And the “growth inhibition (GI)” value (Triticum aestivum [8])?
Answer: The value was “Non-toxic”.

Question: And the “growth inhibition (GI)” value (Triticum aestivum [9])?
Answer: Its value is “Non-toxic”.

Question: What about the “growth inhibition (GI)” value [10] of the same compound?
Answer: Its value is “Non-toxic”.

Question: And the “growth inhibition (GI)” value (Zea mays [11])?
Answer: Its value is “Non-toxic”.

Question: What about the “growth inhibition (GI)” value (Triticum aestivum [12]) of the same compound?
Answer: The value was “Non-toxic”.

Question: And the inhibition at 360 h [13]?
Answer: Its inhibition at 360 h is greater than 10%.

Question: What about the inhibition at 360 h [14] of the same compound?
Answer: The inhibition at 360 h was greater than 10%.

Question: What about the “growth inhibition (GI)” value (Oryza sativa [15]) of the same compound?
Answer: The value was “Non-toxic”.

Question: And the IC50 (Digitaria sanguinalis [16])?
Answer: The IC50 was 4.8 g/ha.

Question: What about the inhibition at 360 h [17] of the same compound?
Answer: The inhibition at 360 h was 1%.

Question: And the “growth inhibition (GI)” value (Triticum aestivum [18])?
Answer: The value was “Non-toxic”.

Question: And the “growth inhibition (GI)” value (Oryza sativa [19])?
Answer: The value was “Non-toxic”.

Question: What about the inhibition of growth at 75 g/ha (Digitaria sanguinalis [20]) of the same compound?
Answer: The inhibition of growth at 75 g/ha was greater than 80%.

Question: What about the inhibition of growth at 75 g/ha (Chenopodium album) of the same compound?
Answer: Its inhibition of growth at 75 g/ha is greater than 80%.

Question: What about the inhibition of growth at 75 g/ha (Abutilon theophrasti) of the same compound?
Answer: The inhibition of growth at 75 g/ha was greater than 80%.

Question: Which inhibition at 360 h [1] does the source give for C#CCN1C(=O)COc2cc(F)c(N3C(=O)C4=C(CCCC4)C3=O)cc21 [FLUMIOXAZIN] here?
Answer: Its inhibition at 360 h is greater than 10%.

Question: What about the inhibition at 360 h [21] of the same compound?
Answer: Its inhibition at 360 h is greater than 10%.

Question: And the inhibition at 360 h [3]?
Answer: Its inhibition at 360 h is greater than 10%.

Question: What about the inhibition at 360 h [4] of the same compound?
Answer: The inhibition at 360 h was greater than 10%.

Question: And the inhibition at 360 h [22]?
Answer: Its inhibition at 360 h is 1%.

Question: What about the inhibition at 360 h [23] of the same compound?
Answer: Its inhibition at 360 h is 1%.

Question: What about the inhibition at 360 h [7] of the same compound?
Answer: Its inhibition at 360 h is greater than 10%.

Question: And the inhibition at 360 h [24]?
Answer: Its inhibition at 360 h is greater than 10%.

Question: What about the inhibition at 360 h [25] of the same compound?
Answer: The inhibition at 360 h was greater than 10%.

Question: What about the inhibition at 360 h [26] of the same compound?
Answer: Its inhibition at 360 h is greater than 10%.

Question: What about the “growth inhibition (GI)” value [10] of the same compound?
Answer: The value was “Non-toxic”.

Question: What about the “growth inhibition (GI)” value (Zea mays [11]) of the same compound?
Answer: Its value is “Non-toxic”.

Question: And the inhibition at 360 h [27]?
Answer: The inhibition at 360 h was greater than 10%.

Question: And the inhibition at 360 h [13]?
Answer: Its inhibition at 360 h is greater than 10%.

Question: What about the inhibition at 360 h [14] of the same compound?
Answer: The inhibition at 360 h was greater than 10%.

Question: And the inhibition at 360 h [28]?
Answer: Its inhibition at 360 h is greater than 10%.

Question: And the IC50 (Digitaria sanguinalis [16])?
Answer: The IC50 was 2.5 g/ha.

Question: And the inhibition at 360 h [17]?
Answer: Its inhibition at 360 h is greater than 10%.

Question: And the inhibition at 360 h [29]?
Answer: Its inhibition at 360 h is greater than 10%.

Question: And the inhibition at 360 h [30]?
Answer: The inhibition at 360 h was greater than 10%.

Question: What about the inhibition of growth at 75 g/ha (Digitaria sanguinalis [20]) of the same compound?
Answer: Its inhibition of growth at 75 g/ha is greater than 80%.

Question: And the inhibition of growth at 75 g/ha (Chenopodium album)?
Answer: The inhibition of growth at 75 g/ha was greater than 80%.

Question: And the inhibition of growth at 75 g/ha (Abutilon theophrasti)?
Answer: Its inhibition of growth at 75 g/ha is greater than 80%.
